Experimental data collected from several papers.
Lines come from different studies, so protocols differ.
Target: Activin receptor type-1 (ACVR1, Homo sapiens, UniProt Q04771)
Residues used in one study (Q04771 1-509): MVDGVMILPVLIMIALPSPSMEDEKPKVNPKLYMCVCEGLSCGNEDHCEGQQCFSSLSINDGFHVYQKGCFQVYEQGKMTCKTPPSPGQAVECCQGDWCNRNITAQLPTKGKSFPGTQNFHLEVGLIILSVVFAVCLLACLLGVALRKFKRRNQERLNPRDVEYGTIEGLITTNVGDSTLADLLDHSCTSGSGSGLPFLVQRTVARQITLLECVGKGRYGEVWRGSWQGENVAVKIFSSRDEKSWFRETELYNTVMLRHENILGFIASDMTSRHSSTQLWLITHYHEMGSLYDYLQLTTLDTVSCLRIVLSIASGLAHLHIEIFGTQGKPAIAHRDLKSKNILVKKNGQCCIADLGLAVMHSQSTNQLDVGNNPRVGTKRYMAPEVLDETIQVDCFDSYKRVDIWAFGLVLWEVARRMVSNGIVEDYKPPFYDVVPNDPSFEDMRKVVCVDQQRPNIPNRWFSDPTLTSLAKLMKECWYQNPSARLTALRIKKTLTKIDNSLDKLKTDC

SMILES	assay	conditions	endpoint	value
CC(C)(C)c1cc(C=C(C#N)C#N)cc(Br)c1O	enzyme activity, inhibitor	0.5 µM	remaining activity	102%
Cn1cncc1[C@](O)(COc1ccc(C#N)cc1-c1ccc(OC(F)(F)F)cc1)c1ccc(C#N)cc1	cell-free assay, competition with immobilised ligand	1 µM	remaining binding	78%
COc1ncccc1-c1cnn2ccc(N3CCN(C(=O)OC(C)C)CC3)nc12	binding, competition with immobilised ligand	1 µM	remaining binding	72%
Nc1ncc(-c2nc(N3CCOCC3)nc(N3CCOCC3)n2)c(C(F)F)n1	cell-free assay, competition with immobilised ligand	10 µM	remaining binding	83%
O=c1[nH]c2ccccc2n1C1CCN(Cc2ccc(-c3[nH]c4cc5ncnc5cc4nc3-c3ccccc3)cc2)CC1	cell-free assay	0.5 µM	remaining signal	102%
Cn1cc(-c2cccc(N3CCc4c(sc5c4CC(C)(C)C5)C3=O)c2CO)cc(Nc2ccncn2)c1=O	enzyme activity, inhibitor	1 µM	inhibition	-1%
N#CC1(c2ccccn2)CCN(Cc2cc(C(=O)O)c(=O)n3ccccc23)CC1	cell-free assay, competition with immobilised ligand	1 µM	remaining binding	96%
Cc1nn(C)cc1-c1nc2c(N3CCN(Cc4ccc(Cl)cc4)CC3)c(Cl)cnc2[nH]1	binding, competition with immobilised ligand	1 µM	remaining binding	90%
